One molecule from ChEMBL document CHEMBL4270612, “Discovery of dual GyrB/ParE inhibitors active against Gram-negative bacteria” (Eur J Med Chem, 2018) can be followed below.

SMILES strings stand for the structures. In brackets after ≈: the same amount, converted by molar mass.

One data set has as its system Acinetobacter baumannii. Briefly: Antibacterial activity against Acinetobacter baumannii ARC3492 after 24 hrs by broth microdilution method. Particulars: ARC3492, 24 h. The data set is classed as functional. In a few lines: (§1)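 Broth microdilution per CLSI. Bacterial suspension adjusted to 1×10^6 CFU/mL in cation-adjusted Mueller–Hinton broth and mixed 1:1 with 2-fold serial compound dilutions. Plates incubated at 35 °C with shaking at 140 rpm for 24 h.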
In general terms: Broth dilution looks for growth in wells or tubes with falling amounts of substance.
For the molecule `CCNC(=O)Nc1cc(-c2nc(C(F)(F)F)cs2)c(-c2cc3ncccc3nc2N2C3CCC2CN(C)C3)cn1`, inhibition of growth (MIC) required 2 µg/mL (≈ 3.52 µM).

The next data set relates to Pseudomonas aeruginosa. Briefly: Antibacterial activity against Pseudomonas aeruginosa ARC3729 after 24 hrs by broth microdilution method. The data set is classed as functional. To be noted: ARC3729, 24 h. An outline of the steps: (§2)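 Broth microdilution per CLSI. Bacterial suspension adjusted to 1×10^6 CFU/mL in cation-adjusted Mueller–Hinton broth and mixed 1:1 with 2-fold serial compound dilutions. Final DMSO 2.5% v/v. Plates incubated at 35 °C with shaking at 140 rpm for 24 h.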
Turning to `CCNC(=O)Nc1cc(-c2nc(C(F)(F)F)cs2)c(-c2cc3ncccc3nc2N2C3CCC2CN(C)C3)cn1`, 8 µg/mL (≈ 14.1 µM) was the least that counted as inhibitory (MIC).

A further data set concerns Acinetobacter baumannii. The data set is described as follows: Antibacterial activity against Acinetobacter baumannii ARC3657 after 24 hrs by broth microdilution method. The data set is classed as functional. To be noted: ARC3657, 24 h. In a few lines:
as §2
Consider `CCNC(=O)Nc1cc(-c2nc(C(F)(F)F)cs2)c(-c2cc3ncccc3nc2N2C3CCC2CN(C)C3)cn1`, for which the MIC turned out to be 4 µg/mL (≈ 7.03 µM).

The test system of a further data set is Staphylococcus aureus. Briefly: Antibacterial activity against methicillin-resistant Staphylococcus aureus USA100 after 24 hrs by broth microdilution method. It is filed as functional. Particulars: USA100, 24 h. An outline of the steps: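 Broth microdilution per CLSI. Bacterial suspensions adjusted to 1×10^6 CFU/mL in cation-adjusted Mueller–Hinton broth, mixed 1:1 with 2-fold serial compound dilutions (final DMSO 2.5% v/v). Incubation 35 °C, 140 rpm, 24 h.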
`CCNC(=O)Nc1cc(-c2nc(C(F)(F)F)cs2)c(-c2cc3ncccc3nc2N2C3CCC2CN(C)C3)cn1` showed an MIC of under 0.06 µg/mL.

Another data set deals with Klebsiella pneumoniae. Briefly: Antibacterial activity against Klebsiella pneumoniae ARC1865 after 24 hrs by broth microdilution method. Particulars: ARC1865, 24 h. It is filed as functional. An outline of the steps: as §2
Turning to `CCNC(=O)Nc1cc(-c2nc(C(F)(F)F)cs2)c(-c2cc3ncccc3nc2N2C3CCC2CN(C)C3)cn1`, the MIC was 64 µg/mL (≈ 113 µM).

The subject of the next data set is Escherichia coli. The data set is described as follows: Antibacterial activity against tolC deficient Escherichia coli after 24 hrs by broth microdilution method. It is filed as functional.
Conditions: not given
An outline of the steps: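 Broth microdilution per CLSI guidelines. Inoculum adjusted to 1×10^6 CFU/mL in cation-adjusted Mueller–Hinton broth, added 1:1 to 2-fold serial compound dilutions; final DMSO 2.5% v/v. Plates incubated 35 °C, 140 rpm, 24 h.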
Take `CCNC(=O)Nc1cc(-c2nc(C(F)(F)F)cs2)c(-c2cc3ncccc3nc2N2C3CCC2CN(C)C3)cn1`: the MIC was determined as 0.14 µg/mL (≈ 0.246 µM).

Another data set relates to Pseudomonas aeruginosa. The data set is described as follows: Antibacterial activity against Pseudomonas aeruginosa ARC3611 after 24 hrs by broth microdilution method. To be noted: ARC3611, 24 h. It is filed as functional. An outline of the steps:
as §2
`CCNC(=O)Nc1cc(-c2nc(C(F)(F)F)cs2)c(-c2cc3ncccc3nc2N2C3CCC2CN(C)C3)cn1` had an MIC of 8 µg/mL (≈ 14.1 µM).

The test system of another data set is Pseudomonas aeruginosa. The data set is described as follows: Antibacterial activity against Pseudomonas aeruginosa ARC4063 after 24 hrs by broth microdilution method. It is filed as functional. To be noted: ARC4063, 24 h. In a few lines:
as §1
Consider `CCNC(=O)Nc1cc(-c2nc(C(F)(F)F)cs2)c(-c2cc3ncccc3nc2N2C3CCC2CN(C)C3)cn1`, for which the lowest concentration to inhibit growth (MIC) was 16 µg/mL (≈ 28.1 µM).

Another data set concerns Acinetobacter baumannii. Briefly: Antibacterial activity against Acinetobacter baumannii ARC3495 after 24 hrs by broth microdilution method. Particulars: ARC3495, 24 h. The data set is classed as functional. An outline of the steps:
as §2
Consider `CCNC(=O)Nc1cc(-c2nc(C(F)(F)F)cs2)c(-c2cc3ncccc3nc2N2C3CCC2CN(C)C3)cn1`, for which it took 2 µg/mL (≈ 3.52 µM) to inhibit growth (MIC).

Another data set has as its target DNA gyrase subunit B (Escherichia coli, UniProt P0AES6). Briefly: Inhibition of Escherichia coli GyrB (1 to 220 residues) expressed in Escherichia coli BL21(DE3).
Conditions: not given
For the molecule `CCNC(=O)Nc1cc(-c2nc(C(F)(F)F)cs2)c(-c2cc3ncccc3nc2N2C3CCC2CN(C)C3)cn1`, half-maximal inhibition (IC50) was put at 7 nM.

In another data set the test system is Acinetobacter baumannii. The data set is described as follows: Antibacterial activity against Acinetobacter baumannii ARC2675 after 24 hrs by broth microdilution method. The data set is classed as functional. Particulars: ARC2675, 24 h. An outline of the steps: as §1
Regarding `CCNC(=O)Nc1cc(-c2nc(C(F)(F)F)cs2)c(-c2cc3ncccc3nc2N2C3CCC2CN(C)C3)cn1`, the MIC amounted to 4 µg/mL (≈ 7.03 µM).

The subject of another data set is Pseudomonas aeruginosa. The data set is described as follows: Antibacterial activity against Pseudomonas aeruginosa ARC3511 after 24 hrs by broth microdilution method. Particulars: ARC3511, 24 h. It is filed as functional. In a few lines:
as §1
The molecule `CCNC(=O)Nc1cc(-c2nc(C(F)(F)F)cs2)c(-c2cc3ncccc3nc2N2C3CCC2CN(C)C3)cn1` yielded an MIC of 8 µg/mL (≈ 14.1 µM).

The test system of another data set is Acinetobacter baumannii. The data set is described as follows: Antibacterial activity against Acinetobacter baumannii ARC2779 after 24 hrs by broth microdilution method. To be noted: ARC2779, 24 h. The data set is classed as functional. In a few lines:
as §2
For the molecule `CCNC(=O)Nc1cc(-c2nc(C(F)(F)F)cs2)c(-c2cc3ncccc3nc2N2C3CCC2CN(C)C3)cn1`, inhibition of growth (MIC) required 2 µg/mL (≈ 3.52 µM).

A further data set concerns Acinetobacter baumannii. Briefly: Antibacterial activity against Acinetobacter baumannii ARC2674 after 24 hrs by broth microdilution method. The data set is classed as functional. To be noted: ARC2674, 24 h. In a few lines: as §2
`CCNC(=O)Nc1cc(-c2nc(C(F)(F)F)cs2)c(-c2cc3ncccc3nc2N2C3CCC2CN(C)C3)cn1` showed an MIC of 4 µg/mL (≈ 7.03 µM).

Another data set deals with Acinetobacter baumannii. The data set is described as follows: Antibacterial activity against Acinetobacter baumannii ARC3485 after 24 hrs by broth microdilution method. It is filed as functional. To be noted: ARC3485, 24 h. An outline of the steps: as §2
With `CCNC(=O)Nc1cc(-c2nc(C(F)(F)F)cs2)c(-c2cc3ncccc3nc2N2C3CCC2CN(C)C3)cn1`, 2 µg/mL (≈ 3.52 µM) was the least that counted as inhibitory (MIC).

In the next data set the test system is Acinetobacter baumannii. The data set is described as follows: Antibacterial activity against Acinetobacter baumannii ARC3513 after 24 hrs by broth microdilution method. It is filed as functional. Particulars: ARC3513, 24 h. In a few lines: as §2
In turn, `CCNC(=O)Nc1cc(-c2nc(C(F)(F)F)cs2)c(-c2cc3ncccc3nc2N2C3CCC2CN(C)C3)cn1` came in with an MIC of 8 µg/mL (≈ 14.1 µM).

Tested on in another data set: not listed separately
The data set is described as follows: Growth inhibition of human A549 cells. The data set is classed as cell-based.
Conditions: not given
The molecule `CCNC(=O)Nc1cc(-c2nc(C(F)(F)F)cs2)c(-c2cc3ncccc3nc2N2C3CCC2CN(C)C3)cn1` came in with a GI50 of over 25000 nM.

A further data set concerns Acinetobacter baumannii. Briefly: Antibacterial activity against Acinetobacter baumannii ARC2782 after 24 hrs by broth microdilution method. It is filed as functional. To be noted: ARC2782, 24 h. An outline of the steps:
as §2
Turning to `CCNC(=O)Nc1cc(-c2nc(C(F)(F)F)cs2)c(-c2cc3ncccc3nc2N2C3CCC2CN(C)C3)cn1`, it took 2 µg/mL (≈ 3.52 µM) to inhibit growth (MIC).

For the next data set, the system named is Acinetobacter baumannii. The data set is described as follows: Antibacterial activity against Acinetobacter baumannii ARC3493 after 24 hrs by broth microdilution method. The data set is classed as functional. Particulars: ARC3493, 24 h. An outline of the steps: as §2
Molecule `CCNC(=O)Nc1cc(-c2nc(C(F)(F)F)cs2)c(-c2cc3ncccc3nc2N2C3CCC2CN(C)C3)cn1` gave an MIC of 2 µg/mL (≈ 3.52 µM).

The next data set relates to Acinetobacter baumannii. Briefly: Antibacterial activity against Acinetobacter baumannii ARC2728 after 24 hrs by broth microdilution method. The data set is classed as functional. To be noted: ARC2728, 24 h. In a few lines:
as §2
Molecule `CCNC(=O)Nc1cc(-c2nc(C(F)(F)F)cs2)c(-c2cc3ncccc3nc2N2C3CCC2CN(C)C3)cn1` registered an MIC of 1 µg/mL (≈ 1.76 µM).

For a further data set, the system named is Pseudomonas aeruginosa. The data set is described as follows: Antibacterial activity against Pseudomonas aeruginosa ARC3727 after 24 hrs by broth microdilution method. It is filed as functional. To be noted: ARC3727, 24 h. An outline of the steps:
as §1
The molecule `CCNC(=O)Nc1cc(-c2nc(C(F)(F)F)cs2)c(-c2cc3ncccc3nc2N2C3CCC2CN(C)C3)cn1` displayed an MIC of 32 µg/mL (≈ 56.3 µM).

For another data set, the system named is Escherichia coli. Briefly: Antibacterial activity against Escherichia coli after 24 hrs by broth microdilution method. It is filed as functional.
Conditions: not given
In a few lines:
as §2
Turning to `CCNC(=O)Nc1cc(-c2nc(C(F)(F)F)cs2)c(-c2cc3ncccc3nc2N2C3CCC2CN(C)C3)cn1`, the MIC worked out at 2.27 µg/mL (≈ 3.99 µM).

As a reminder, the MIC is the lowest concentration that inhibits growth of the organism. Low values mean a more susceptible organism, high ones a less susceptible organism. Broadly, the IC50 is the concentration needed to halve the response being measured. A lower IC50 goes with greater potency. The GI50 is the concentration that inhibits growth by half. Low values mean greater sensitivity of the cells, high ones lower sensitivity of the cells.
